MrgX1 allo act: positive allosteric modulators of MrgX1, primary screen, HEK293 cells, Fluo-4 calcium flux; Mas-related G-protein coupled receptor member X1 (Homo sapiens), Q96LB2; FDSS; active compounds read high; B-score at 10 µM; 0.63% of 310,000 active; AID 588675, 2011;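 active = plate-corrected calcium response at least 3 library SD above typical, normal starting fluorescence, not activating the receptor alone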;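 also: compound read alongside a low EC10 to EC30 dose of BAM8-22 agonist; peak minus trough fluorescence over baseline measured at the second addition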
Target sequence (Q96LB2 whole entry, looked up): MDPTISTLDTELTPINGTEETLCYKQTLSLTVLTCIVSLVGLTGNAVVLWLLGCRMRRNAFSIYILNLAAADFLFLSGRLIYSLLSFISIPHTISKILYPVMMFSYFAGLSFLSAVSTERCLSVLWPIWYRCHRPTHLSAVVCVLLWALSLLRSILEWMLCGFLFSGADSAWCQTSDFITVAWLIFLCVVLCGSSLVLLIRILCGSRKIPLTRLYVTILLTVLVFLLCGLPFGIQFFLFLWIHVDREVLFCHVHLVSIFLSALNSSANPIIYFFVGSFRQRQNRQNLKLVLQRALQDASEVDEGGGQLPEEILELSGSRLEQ
MrgX1 antag: antagonists of human MrgX1 receptor, primary screen, HEK293 cells, Fluo-4 calcium flux; Mas-related G-protein coupled receptor member X1 (Homo sapiens), Q96LB2; BAM8-22 antagonism; active compounds read low; B-score at 10 µM; 1.3% of 310,000 active; AID 588676, 2011;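 active = calcium-response B-score plate-corrected more than 3 library SD below zero, starting fluorescence within 5 deviations, no agonist response on first addition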;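 also: peak minus trough fluorescence over baseline after final BAM8-22 challenge near maximal dose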
MrgX1 agonist: agonists of human MrgX1 receptor, primary screen, HEK293 cells, Fluo-4 calcium flux; Mas-related G-protein coupled receptor member X1 (Homo sapiens), Q96LB2; Fluo-4 calcium fluorescence, agonist mode; active compounds read high; B-score at 10 µM; 0.44% of 310,000 active;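 active = calcium response B-score plate-corrected fluorescence ratio at least 3 library SD, with starting fluorescence B-score inside 5 SD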
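times = overnight plating, then 30 min 37 °C plus 30 min room-temperature dye loading | assay system = stable human MrgX1 HEK293 cell line | input = fifteen thousand cells per well | signal = kinetic calcium dye fluorescence, Fluo-4 NW | dosing = compound delivered in addition one of three | read-out = B-scored fluorescence response ratio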
RGS4 pot: RGS4 potentiators or activators, primary screen, cell-based, HEK293 M3R inducible RGS4, calcium flux; carbachol calcium flux Fluo4; active compounds read low; B-score at 10 µM; 0.92% of 310,000 active;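 active = B-score of the integrated calcium signal more than 4 SD below the library mean, with starting fluorescence not abnormally high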;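 also: negative B-score means reduced calcium response which marks RGS4 activation or potentiation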
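Detection: kinetic calcium fluorescence imaging with Fluo4-AM dye, 2 µM / Material: HEK293 cells with stable M3R and inducible RGS4 / Schedule: recording 10 s baseline at 1 Hz, 100 s post-agonist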
RGS4 block: RGS4 inhibitors, primary screen, cell-based, HEK293 M3R inducible RGS4, calcium flux. B-score at 10 µM. Fluo-4 calcium flux; active compounds read high; triggered by carbachol at its EC20. 0.45% of 310,000 active;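 active = B-score, a plate-corrected calcium signal, over three deviations above library mean, with baseline fluorescence within five deviations of library mean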;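 also: RGS4 expression induced by doxycycline in cells with stable M3 receptor; B-score is computed from the integrated fluorescence ratio over baseline after carbachol; higher B-score means a larger calcium signal and so more RGS4 inhibition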
Target sequence (P49798 whole entry, looked up): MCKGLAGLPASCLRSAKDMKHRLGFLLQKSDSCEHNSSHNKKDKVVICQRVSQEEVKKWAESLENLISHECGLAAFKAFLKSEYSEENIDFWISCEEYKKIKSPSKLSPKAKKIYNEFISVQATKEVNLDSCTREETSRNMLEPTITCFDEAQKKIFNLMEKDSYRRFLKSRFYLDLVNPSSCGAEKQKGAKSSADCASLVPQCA
RGS4 inh valid: enhanced carbachol calcium response, M3R/RGS4 cells, RGS4 inhibitor project, cell-based, validation screen, HEK293 M3R/RGS4, calcium flux. shares compounds with RGS4 block. carbachol calcium Fluo-4 fluorescence; carbachol added at its EC20; 0 = buffer wells, 100 = carbachol control. calcium response, % at 10 µM. 65% of 1,700 active. AID 492999, 2010;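 active = duplicate-averaged calcium response above the buffer-only control mean plus 5 SD of those controls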;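 also: integrated fluorescence ratio F max minus min over baseline F0; higher response in RGS4-induced cells means RGS4 inhibition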
M3R Ca ctr: carbachol calcium response in non-induced M3R cells, confirmation, counter-screen for RGS4 inhibitor project, cell-based, HEK293 M3R. shares compounds with RGS4 block. carbachol calcium Fluo-4; submaximal (EC20) carbachol stimulus; buffer wells 0%, carbachol control wells 100%. activity (percent), % at 10 µM. 20% of 1,900 active. AID 493000, 2010; call rule not given here;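 also: RGS4 induction absent so cells express M3R without RGS4; higher means more calcium signal and flags a non-specific hit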
RGS4 inh ctr2: signal in non-induced cells without carbachol, RGS4 inhibitor counter-screen; shares compounds with RGS4 block; HEK293 M3R/RGS4 non-induced, Fluo-4 calcium, no carbachol; normalised: buffer wells 0%, carbachol wells 100%; calcium response (agonist-mode artifact), % at 10 µM; 22% of 1,900 active; AID 493001;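 active = duplicate-averaged calcium rise in uninduced cells above buffer wells' mean plus 5 SD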
The depositor's hits bear a star; i = inactive; . = not tested or not shown. Only some compounds are listed: those with a hit (about 3.5% of all), similar ones and a draw of the others.

SMILES	MrgX1 allo act	MrgX1 antag	MrgX1 agonist	RGS4 pot	RGS4 block	RGS4 inh valid	M3R Ca ctr	RGS4 inh ctr2
CCN(CC(=O)Nc1c(F)cccc1F)C(=O)CCCNC(=O)c1ccc(Cl)cc1	i	i	i	i	i	.	.	.
Cc1nc(Nc2nc3ccccc3o2)nc(C)c1C(=O)Nc1ccc(F)cc1	i	i	i	i	4.7*	7.0%*	i	i
C=CCNc1nnc(SC2CC(=O)N(c3ccc(OCCC)cc3)C2=O)s1 (stereo not given)	i	i	i	i	i	i	i	i
COc1cc(/C=C2/C(=O)NN(c3ccccc3)C2=O)cc(Br)c1O	i	i	31*	i	5.7*	5.5%*	i	i
CN1CCN(C(=S)NC(=O)c2ccc(Br)cc2)CC1	i	i	i	i	i	.	.	.
O=C(Nc1cnc2ccccn2c1=O)c1ccc(Cl)cc1	i	i	i	i	4.8*	i	i	i
CCOc1ccc(S(=O)(=O)N2CCN(Cc3ccc4c(c3)OCO4)CC2)cc1Cl	i	i	i	i	i	.	.	.
CCOc1ccc(/C=N/NC(=O)c2nnn(-c3nonc3N)c2-c2ccc(OCC)cc2)cc1	i	i	i	i	i	i	i	i
Cc1cc(O)ccc1N=Cc1c(C(F)(F)F)[nH][nH]c1=O	i	i	i	i	6.8*	18%*	i	21%*
O=C(CCC1CCCC1)N1CCC(N2CCCCCC2)CC1	i	i	i	i	i	.	.	.
Cc1ccc(-c2nc3cnccn3c2Nc2ccccc2)o1	i	i	i	i	10*	i	i	i
CCOC(=O)/C(=C/c1ccc(OC(=O)c2ccncc2)cc1)C(C)=O	i	i	29*	i	7.6*	28%*	42%*	16%*
CC(=O)NCCC(=O)Nc1ccc(C)c(F)c1	i	i	i	i	i	.	.	.
COC(=O)c1sc(-c2ccc(Cl)cc2)cc1NC(=O)COCC(=O)O	i	i	i	i	i	.	.	.
Oc1ccc(-c2csc(Nc3ccccn3)n2)cc1	i	i	i	i	i	i	i	i
O=C(CNc1ccc(Br)cc1)c1ccc(O)cc1	i	i	i	i	9.6*	22%*	i	i
O=[N+]([O-])c1ccc(O)c(Nc2c([N+](=O)[O-])ccc3nonc23)c1	i	i	i	i	i	.	.	.
COc1cc2c(cc1OC)CN(CCC(=O)c1ccc(Br)cc1)CC2	i	i	i	i	21*	54%*	i	28%*
O=C(c1cc(-c2ccncc2)nc2ccc(Br)cc12)N1CCN(c2ccccn2)CC1	i	i	i	i	i	.	.	.
O=C1Nc2ccccc2/C1=C/c1cccnc1	i	i	i	i	i	.	.	.
O=C(NNC(=O)C1CCCCC1)c1ccncc1	i	i	i	i	i	.	.	.
COc1cccc(OC)c1C(=O)Nc1nc(-c2ccccc2)cs1	i	i	i	i	i	i	i	i
Cc1ccc(SCc2[nH]nc3c2C2(C(=O)Nc4ccc([N+](=O)[O-])cc42)C(C#N)=C(N)O3)cc1 (stereo not given)	i	i	i	i	6.1*	i	i	i
C/C=C/C=C\C(=O)Nc1cccc(C2=NOC3(C2)C[C@@H](C(N)=O)N(C(=O)c2cc([N+](=O)[O-])cc([N+](=O)[O-])c2C)C3)c1 (stereo not given in full)	i	i	i	i	i	.	.	.
CCCC1=NN2C(=N)/C(=C\c3cc(C)n(Cc4ccccc4)c3C)C(=O)N=C2S1	i	i	i	i	i	.	.	.
SMILES	MrgX1 allo act	MrgX1 antag	MrgX1 agonist	RGS4 pot	RGS4 block	RGS4 inh valid	M3R Ca ctr	RGS4 inh ctr2
CC(C)(C)OC(=O)N1CCC(c2cc(-c3cccs3)n[nH]2)CC1	i	i	i	i	5*	17%*	i	i
CC(=O)/C(=N/Nc1cccc(C)c1)N1CCOCC1	i	i	i	i	18*	10%*	58%*	i
O=C(CSc1nc(N2CCOCC2)nc(N2CCOCC2)n1)Nc1ccccc1F	i	i	i	i	i	.	.	.
CCCCOc1ccc(C(=O)CCN2CCOCC2)cc1	i	i	i	i	i	.	.	.
Cc1c(C)n(Cc2ccccc2)c2ccc(C(=O)OCCN(C)C)cc12	i	i	i	i	i	.	.	.
CN(Cc1ccccn1)C(=O)CC1C(=O)NCCN1Cc1ccc(F)cc1Cl (stereo not given)	i	i	i	i	i	i	i	14%*
CCN(C(=O)c1cn(C)c(=O)c2ccccc12)c1ccccc1F	i	i	i	i	i	.	.	.
Cc1ccc(C2c3c(oc4ccccc4c3=O)C(=O)N2c2nnc(C(C)C)s2)o1 (stereo not given)	i	i	i	i	i	.	.	.
O=C(Nc1nc(-c2ccc(-c3ccccc3)cc2)cs1)C1=COCCO1	i	i	i	i	i	.	i	i
CC(CC(=O)Nc1ccc(S(=O)(=O)Nc2ncccn2)cc1)c1ccccc1 (stereo not given)	i	i	i	i	i	i	i	i
COc1ccc(NS(=O)(=O)c2ccc(Cl)c(N)c2)cc1Br	i	i	i	i	8.6*	15%*	32%*	i
CCOc1ccc(Br)cc1CC(=O)O	i	i	i	i	i	.	.	.
COc1cccc(NC(=O)c2ccccc2Br)c1	i	i	i	i	i	.	.	.

Bioassay records from PubChem BioAssay.
